Assay results published in ChEMBL document CHEMBL3244193, “Design of species- or isozyme-specific enzyme inhibitors. 3. Species and isozymic differences between mammalian and bacterial adenylate kinases in substituent tolerance in an enzyme-substrate complex” (J Med Chem, 1979).

How the values were obtained:
[1] = tested on: Escherichia coli; experiment: Activity of Escherichia coli adenylate kinase by Lineweaver-Burk plot analysis relative to ATP
Outline: (§1)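 Substrate kinetics in a pyruvate kinase/lactate dehydrogenase-coupled assay: 0.1 M Tris-HCl pH 7.6, 2 mM MgSO4, 0.12 M KCl, 0.3 mM PEP, 0.38 mM NADH, 0.25 mM AMP. A340 change over 5 min at 23 °C. Derivatives screened first at ca. 0.8 mM. Five or more substrate levels; KM and Vmax (relative to ATP) taken from linear Lineweaver-Burk plots.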

[2] = tested on: CCCSc1nc2c(N)ncnc2n1[C@@H]1O[C@H](COP(=O)(O)OP(=O)(O)OP(=O)(O)O)[C@@H](O)[C@H]1O; experiment: (§2) Activity of Sprague-Dawley rat liver adenylate kinase 2 by Lineweaver-Burk plot analysis; outline: as §1
[3] = tested on: CSc1nc2c(N)ncnc2n1[C@@H]1O[C@H](COP(=O)(O)OP(=O)(O)OP(=O)(O)O)[C@@H](O)[C@H]1O; experiment: as §2; outline: as §1
[4] = tested on: Nc1ncnc2c1ncn2[C@@H]1O[C@H](COP(=O)(O)OP(=O)(O)OP(=O)(O)O)[C@@H](O)[C@H]1O; experiment: as §2; outline: as §1
[5] = tested on: O=C(CI)NCCCCCNc1ncnc2c1ncn2[C@@H]1O[C@H](COP(=O)(O)OP(=O)(O)OP(=O)(O)O)[C@@H](O)[C@H]1O; experiment: as §2; outline: as §1
[6] = tested on: CCCSc1nc2c(N)ncnc2n1[C@@H]1O[C@H](COP(=O)(O)OP(=O)(O)OP(=O)(O)O)[C@@H](O)[C@H]1O; experiment: (§3) Activity of Sprague-Dawley rat liver adenylate kinase 2 by Lineweaver-Burk plot analysis relative to ATP; outline: as §1
[7] = tested on: CSc1nc2c(N)ncnc2n1[C@@H]1O[C@H](COP(=O)(O)OP(=O)(O)OP(=O)(O)O)[C@@H](O)[C@H]1O; experiment: as §3; outline: as §1
[8] = tested on: Nc1ncnc2c1ncn2[C@@H]1O[C@H](COP(=O)(O)OP(=O)(O)OP(=O)(O)O)[C@@H](O)[C@H]1O; experiment: as §3; outline: as §1
[9] = tested on: O=C(CI)NCCCCCNc1ncnc2c1ncn2[C@@H]1O[C@H](COP(=O)(O)OP(=O)(O)OP(=O)(O)O)[C@@H](O)[C@H]1O; experiment: as §3; outline: as §1
[10] = tested on: Escherichia coli; experiment: Activity of Escherichia coli adenylate kinase by Lineweaver-Burk plot analysis; outline: as §1

`Nc1ncnc2c1ncn2[C@@H]1O[C@H](COP(=O)(O)OP(=O)(O)OP(=O)(O)O)[C@@H](O)[C@H]1O` showed a Vmax [1] of 0.06%.

With “Adenylate kinase 2, mitochondrial (Rattus norvegicus) (from UniProt P29410)” the Km [2] was 60 µM, the Km [3] was 180 µM and the Km [4] was 90 µM. For the same compound, the Km [5] was 1000 µM, the Vmax [6] was 15.7% and the Vmax [7] was 5%. It also gave a Vmax [8] of 100% and a Vmax [9] of 21%.

Work on `O=C(CI)NCCCCNc1ncnc2c1ncn2[C@@H]1O[C@H](COP(=O)(O)OP(=O)(O)OP(=O)(O)O)[C@@H](O)[C@H]1O` yielded a Vmax [10] of 0.12% and a Km [1] of 2500 µM.
